Data set [1] concerns the target T1, Protein cereblon/Tyrosine-protein kinase BTK (Homo sapiens, UniProt Q06187+Q96SW2). Kind of data set: Protac activity at CRBN/BTK in human NAMALWA cells assessed as induction of BTK protein degradation incubated for 24 hrs by immunoblotting method. Type of data set: cell-based. To be noted: namalva. The procedure, abridged: (§1)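 NAMALWA cells were grown in RPMI 1640 with 10% FBS, streptomycin and penicillin at 37 °C, 5% CO2. 2 × 10^6 cells per concentration were treated 24 h, rinsed in cold PBS, and lysed in Tris pH 8.0/deoxycholate/Triton X-100 with protease and phosphatase inhibitors.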
On the technique in general: In western blotting, separated proteins are transferred to a membrane and probed.
Target sequence in this assay (Q06187 whole entry): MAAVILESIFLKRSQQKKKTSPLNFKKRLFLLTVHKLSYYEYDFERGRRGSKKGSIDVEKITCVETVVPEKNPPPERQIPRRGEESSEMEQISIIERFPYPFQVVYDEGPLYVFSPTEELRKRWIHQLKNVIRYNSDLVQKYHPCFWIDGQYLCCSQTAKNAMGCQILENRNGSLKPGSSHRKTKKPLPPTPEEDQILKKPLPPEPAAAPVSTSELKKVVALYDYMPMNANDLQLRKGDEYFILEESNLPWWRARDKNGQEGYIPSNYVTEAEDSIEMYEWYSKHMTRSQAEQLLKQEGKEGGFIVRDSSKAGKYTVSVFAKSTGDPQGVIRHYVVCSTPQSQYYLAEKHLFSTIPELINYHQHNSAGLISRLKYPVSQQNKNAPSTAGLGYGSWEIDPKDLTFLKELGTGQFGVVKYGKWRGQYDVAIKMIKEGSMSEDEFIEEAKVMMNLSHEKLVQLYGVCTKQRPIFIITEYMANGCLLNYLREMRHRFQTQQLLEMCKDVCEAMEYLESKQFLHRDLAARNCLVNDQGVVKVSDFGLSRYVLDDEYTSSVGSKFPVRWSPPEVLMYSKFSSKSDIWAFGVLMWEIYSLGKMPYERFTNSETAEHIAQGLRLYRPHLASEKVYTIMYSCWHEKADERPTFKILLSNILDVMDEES
Target sequence in this assay (Q96SW2 whole entry): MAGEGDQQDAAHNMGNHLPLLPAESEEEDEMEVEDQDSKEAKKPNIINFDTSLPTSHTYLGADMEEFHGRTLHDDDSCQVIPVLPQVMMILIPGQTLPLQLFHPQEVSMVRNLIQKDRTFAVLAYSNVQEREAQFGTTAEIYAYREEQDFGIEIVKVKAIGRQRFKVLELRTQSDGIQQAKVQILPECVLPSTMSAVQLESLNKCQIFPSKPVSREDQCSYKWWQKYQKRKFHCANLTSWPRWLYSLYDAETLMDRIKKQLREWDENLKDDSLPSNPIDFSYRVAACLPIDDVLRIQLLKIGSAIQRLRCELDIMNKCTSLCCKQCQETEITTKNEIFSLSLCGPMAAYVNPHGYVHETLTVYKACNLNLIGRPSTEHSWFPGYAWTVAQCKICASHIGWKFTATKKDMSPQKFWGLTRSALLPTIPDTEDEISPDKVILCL

The target in data set [2] is T1, Protein cereblon/Tyrosine-protein kinase BTK. The experiment in a line: Protac activity at CRBN/BTK in human NAMALWA cells assessed as induction of BTK protein degradation incubated for 24 hrs by immunoblotting method relative to control. Type of data set: cell-based. To be noted: NAMALVA. The procedure, abridged: as §1
Target sequence in this assay (Q06187 2-659 limits assumed): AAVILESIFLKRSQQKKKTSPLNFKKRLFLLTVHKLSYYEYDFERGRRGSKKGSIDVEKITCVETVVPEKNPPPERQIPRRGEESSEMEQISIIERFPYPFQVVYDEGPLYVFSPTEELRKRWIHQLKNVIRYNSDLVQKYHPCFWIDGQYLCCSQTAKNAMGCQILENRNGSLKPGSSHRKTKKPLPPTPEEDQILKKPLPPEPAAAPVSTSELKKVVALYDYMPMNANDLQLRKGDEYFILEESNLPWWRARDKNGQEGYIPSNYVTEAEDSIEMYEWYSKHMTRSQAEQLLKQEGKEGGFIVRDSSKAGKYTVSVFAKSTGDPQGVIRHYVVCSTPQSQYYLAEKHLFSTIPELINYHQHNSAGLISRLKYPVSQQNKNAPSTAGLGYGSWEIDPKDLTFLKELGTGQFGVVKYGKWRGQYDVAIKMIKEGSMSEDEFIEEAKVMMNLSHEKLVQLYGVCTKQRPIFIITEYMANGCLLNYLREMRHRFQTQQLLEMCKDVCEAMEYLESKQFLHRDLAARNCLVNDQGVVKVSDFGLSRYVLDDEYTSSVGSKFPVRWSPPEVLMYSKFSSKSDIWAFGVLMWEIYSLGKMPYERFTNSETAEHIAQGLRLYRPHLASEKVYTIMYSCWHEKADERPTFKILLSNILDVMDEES
Target sequence in this assay (Q96SW2 whole entry partner): as the sequence (Q96SW2 whole entry) above
Data set [3] can be described thus: Tmax in mouse at 1 mg/kg, iv. Type of data set: ADME, organism-based. To be noted: in vivo.
Data set [4] can be described thus: AUClast in mouse at 1 mg/kg, iv. The format is ADME, organism-based. Also noted: dose 1 mg/kg, time 0 - last, route intravenous. The following applies: in vivo.
Data set [5] has as its target T2, von Hippel-Lindau disease tumor suppressor/Tyrosine-protein kinase BTK (Homo sapiens, UniProt Q06187+P40337). The experiment in a line: Protac activity at VHL/BTK in human NAMALWA cells assessed as induction of BTK protein degradation incubated for 24 hrs by immunoblotting method relative to control. The format is cell-based. The following applies: NAMALVA. The procedure, abridged:
as §1
Target sequence in this assay (P40337 whole entry partner): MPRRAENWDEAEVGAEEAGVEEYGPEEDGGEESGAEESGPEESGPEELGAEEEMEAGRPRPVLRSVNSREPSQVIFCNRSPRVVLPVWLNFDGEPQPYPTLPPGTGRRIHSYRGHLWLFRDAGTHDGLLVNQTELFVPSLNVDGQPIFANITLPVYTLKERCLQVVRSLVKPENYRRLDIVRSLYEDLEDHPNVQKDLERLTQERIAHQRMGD
Target sequence in this assay (Q06187 2-659 limits assumed): as the sequence (Q06187 2-659 limits assumed) above

For data set [6], the target named is T2, von Hippel-Lindau disease tumor suppressor/Tyrosine-protein kinase BTK. The experiment in a line: Protac activity at VHL/BTK in human NAMALWA cells assessed as induction of BTK protein degradation incubated for 24 hrs by immunoblotting method. The format is cell-based. The following applies: namalva. The method in brief: as §1
Target sequence in this assay (Q06187 whole entry): as the sequence (Q06187 whole entry) above
Target sequence in this assay (P40337 whole entry): as the sequence (P40337 whole entry partner) above

Bounds are passed on as bounds.

A word on the DC50: it is the concentration at which degradation of the target reaches its halfway point. For orientation: Emax means the greatest response seen or fitted, relative to the assay's reference. By Tmax is commonly meant the time at which the peak concentration occurs.

Consider `Nc1ncnc2c1c(-c1ccc(Oc3ccccc3)cc1)nn2C1CCN(CCOCCOCCOc2ccc3c(c2)C(=O)N(C2CCC(=O)NC2=O)C3=O)CC1` (configuration not stated), for which the DC50 in data set [1] was found to be 8.3 nM. The Emax in data set [2] amounted to 91%. Moreover, the Tmax in data set [3] worked out at 1.98 min. This molecule also yielded an AUClast in data set [4] of 166 ng·h/mL.

For `Cc1ncsc1-c1ccc(CNC(=O)[C@@H]2C[C@@H](O)CN2C(=O)[C@H](C(C)C)N2Cc3ccccc3C2=O)c(OCCCCOCCCCN2CCC(n3nc(-c4ccc(Oc5ccccc5)cc4)c4c(N)ncnc43)CC2)c1`, the Emax in data set [5] is 50%. Also, the DC50 in data set [6] stood at 162 nM.

As for `Cc1ncsc1-c1ccc(CNC(=O)[C@@H]2C[C@@H](O)CN2C(=O)[C@H](C(C)C)N2Cc3ccccc3C2=O)c(OCCCOCCC(=O)N2CCC(n3nc(-c4ccc(Oc5ccccc5)cc4)c4c(N)ncnc43)CC2)c1`, in data set [6], the DC50 is > 1000 nM.

With `Nc1ncnc2c1c(-c1ccc(Oc3ccccc3)cc1)nn2C1CCN(CCOCCOCCOc2ccc3c(c2)CN(C2CCC(=O)NC2=O)C3=O)CC1` (configuration not stated), in data set [1], the DC50 worked out at 7.9 nM. Moreover, the Emax in data set [2] came to 95%. The Tmax in data set [3] worked out at 1.98 min. This molecule showed an AUClast in data set [4] of 405 ng·h/mL.

Take `Cc1ncsc1-c1ccc(CNC(=O)[C@@H]2C[C@@H](O)CN2C(=O)[C@@H](NC(=O)COCCOCCN2CCC(n3nc(-c4ccc(Oc5ccccc5)cc4)c4c(N)ncnc43)CC2)C(C)(C)C)cc1`: the Emax in data set [5] came to 49%. For the same molecule, the DC50 in data set [6] worked out at 374 nM.

For the molecule `Nc1ncnc2c1c(-c1ccc(Oc3ccccc3)cc1)nn2C1CCN(CCOCCOCC(=O)Nc2ccc3c(c2)C(=O)N(C2CCC(=O)NC2=O)C3=O)CC1` (configuration not stated), the DC50 in data set [1] came out at 6.2 nM. Also, the Emax in data set [2] came to 99%. In addition, in data set [3], the Tmax is 1.98 min. Also, the AUClast in data set [4] was determined as 10.2 ng·h/mL.
